From ChEMBL document CHEMBL4257543, “Structural optimization and antibacterial evaluation of rhodomyrtosone B analogues against MRSA strains” (Medchemcomm, 2018)
Values after ≈ are worked out from the molar mass of the structure shown. Active and inactive are the calls of the source.

Assays:
Staphylococcus aureus [1] = test: Antibacterial activity against Staphylococcus aureus ATCC 6538 by micro dilution susceptibility test; type: functional
In short: (§1)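 Microbroth dilution MIC in Mueller–Hinton broth following CLSI guidelines, vancomycin as positive control; resazurin added as visible growth indicator. Assays run at least in triplicate.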

Staphylococcus aureus [2] = test: Antibacterial activity against methicillin-resistant Staphylococcus aureus JCSC 4788 by micro dilution susceptibility test; type: functional; in short: as §1
Salmonella typhi = test: Antibacterial activity against Salmonella typhi CMCC 44102 by micro dilution susceptibility test; type: functional, Salmonella enterica subsp. enterica serovar Typhi; details: Salmonella enterica; in short: as §1
Staphylococcus aureus [3] = test: Antibacterial activity against Staphylococcus aureus ATCC 29213 by micro dilution susceptibility test; type: functional; in short: as §1
Enterococcus faecalis = test: Antibacterial activity against Enterococcus faecalis ATCC 29212 by micro dilution susceptibility test; type: functional
In short: (§2)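 Microbroth dilution MIC in Mueller–Hinton broth following CLSI guidelines, with vancomycin as positive control; assays run at least in triplicate.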

Staphylococcus aureus [4] = test: Antibacterial activity against methicillin-resistant Staphylococcus aureus JCSC 4469 by micro dilution susceptibility test; type: functional; in short: as §1
Staphylococcus aureus [5] = test: Antibacterial activity against Staphylococcus aureus CMCC 26003 by micro dilution susceptibility test; type: functional; in short: as §1
Staphylococcus aureus [6] = test: Antibacterial activity against methicillin-resistant Staphylococcus aureus JCSC 2172 by micro dilution susceptibility test; type: functional; in short: as §1
Staphylococcus aureus [7] = test: Antibacterial activity against methicillin-resistant Staphylococcus aureus JCSC 3063 by micro dilution susceptibility test; type: functional; in short: as §1
Bacillus cereus = test: Antibacterial activity against Bacillus cereus ATCC 10876 by micro dilution susceptibility test; type: functional; in short: as §2
Staphylococcus aureus [8] = test: Antibacterial activity against methicillin-resistant Staphylococcus aureus JCSC 4744 by micro dilution susceptibility test; type: functional; in short: as §1
[9] = tested on: Staphylococcus epidermidis; test: Antibacterial activity against Staphylococcus epidermidis ATCC 12228 by micro dilution susceptibility test; type: functional; in short: as §2
Paenibacillus polymyxa [10] = test: Antibacterial activity against Bacillus polymyxa GIM 1.467 by micro dilution susceptibility test; type: functional; in short: as §2
Staphylococcus aureus [11] = test: Antibacterial activity against methicillin-resistant Staphylococcus aureus NCTC 10442 by micro dilution susceptibility test; type: functional; in short: as §1
Paenibacillus polymyxa [12] = test: Antibacterial activity against Bacillus polymyxa ATCC 842 by micro dilution susceptibility test; type: functional; in short: as §2
Staphylococcus aureus [13] = test: Antibacterial activity against methicillin-resistant Staphylococcus aureus 85/2082 by micro dilution susceptibility test; type: functional; in short: as §1
Enterococcus faecium = test: Antibacterial activity against vancomycin-resistant Enterococcus faecium by micro dilution susceptibility test; type: functional; in short: as §1
Shigella dysenteriae = test: Antibacterial activity against Shigella dysenteriae CMCC 51252 by micro dilution susceptibility test; type: functional; in short: as §1
Escherichia coli = test: Antibacterial activity against Escherichia coli ATCC 8739 by micro dilution susceptibility test; type: functional; in short: as §2
Cutibacterium acnes = test: Antibacterial activity against Propionicibacterium acnes ATCC 6919 by micro dilution susceptibility test; type: functional
In short: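 Microbroth dilution MIC in Mueller–Hinton broth following CLSI guidelines; […]; resazurin added as visible growth indicator; vancomycin positive control; at least triplicate.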

Candida albicans = test: Antibacterial activity against Candida albicans ATCC 10231 by micro dilution susceptibility test; type: functional; in short: as §2
Staphylococcus aureus [14] = test: Antibacterial activity against methicillin-resistant Staphylococcus aureus N315 by micro dilution susceptibility test; type: functional; in short: as §1
Staphylococcus aureus [15] = test: Ratio of MIC for methicillin-resistant Staphylococcus aureus JCSC 4788 re-passaged at 24 hrs intervals for 20 times to MIC for methicillin-resistant Staphylococcus aureus JCSC 4788; type: functional
In short: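 Sequential passaging of MRSA JCSC 4788 in MHB with sub-inhibitory compound at 24 h intervals for at least 20 passages at 37 °C. MIC after passaging, by CLSI microbroth dilution, is divided by the initial MIC. Resistance is defined as a rise of more than 4-fold.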

Staphylococcus aureus [16] = test: Antibacterial activity against methicillin-resistant Staphylococcus aureus JCSC 4788 at sub-MIC re-passaged at 24 hrs intervals for 5 times by micro dilution susceptibility test; type: functional, organism-based
In short: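 Exponential-phase MRSA JCSC 4788 at 37 °C passaged into fresh MHB containing compound at a sub-inhibitory concentration and re-passaged at 24 h intervals up to at least 20 passages; MIC then redetermined by CLSI microbroth dilution in MHB. Resistance defined as a more than 4-fold increase over the initial MIC.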

With `CC(C)CC1C2=C(Oc3c(C(=O)C4CCCC4)c(O)cc(O)c31)C(C)(C)C(=O)C(C)(C)C2=O` (centres undefined) the MIC (Staphylococcus aureus [1]) was 4 µg/mL (≈ 8.8 µM) and the MIC (Staphylococcus aureus [2]) was 4 µg/mL (≈ 8.8 µM).

In the case of `CC(C)CC1C2=C(Oc3c(C(=O)CCc4ccccc4)c(O)cc(O)c31)C(C)(C)C(=O)C(C)(C)C2=O` (centres undefined), the MIC (Staphylococcus aureus [1]) was 2 µg/mL (≈ 4.08 µM) and the MIC (Staphylococcus aureus [2]) was 2 µg/mL (≈ 4.08 µM).

Compound `CCCCCCCCC(=O)c1c(O)cc(O)c2c1OC1=C(C(=O)C(C)(C)C(=O)C1(C)C)C2CC(C)C` (centres undefined) has an MIC (Staphylococcus aureus [1]) of 0.25 µg/mL (≈ 0.501 µM) and an MIC (Staphylococcus aureus [2]) of 0.5 µg/mL (≈ 1 µM).

Work on `CCCCCCCCCCCCCCCC(=O)c1c(O)cc(O)c2c1OC1=C(C(=O)C(C)(C)C(=O)C1(C)C)C2CC(C)C` (centres undefined) yielded an MIC (Staphylococcus aureus [1]) greater than 256 µg/mL and an MIC (Staphylococcus aureus [2]) greater than 256 µg/mL.

`CCCCCCCCCCCCCC(=O)c1c(O)cc(O)c2c1OC1=C(C(=O)C(C)(C)C(=O)C1(C)C)C2CC(C)C` (centres undefined) was tested, and the MIC (Staphylococcus aureus [1]) was 128 µg/mL (≈ 225 µM) and the MIC (Staphylococcus aureus [2]) was 256 µg/mL (≈ 450 µM).

`CCCCCCCCCC(=O)c1c(O)cc(O)c2c1OC1=C(C(=O)C(C)(C)C(=O)C1(C)C)C2CC(C)C` (centres undefined) showed an MIC (Staphylococcus aureus [1]) of 0.5 µg/mL (≈ 0.975 µM) and an MIC (Staphylococcus aureus [2]) of 0.5 µg/mL (≈ 0.975 µM).

`CC(C)CC1C2=C(Oc3c(C(=O)C4CCC4)c(O)cc(O)c31)C(C)(C)C(=O)C(C)(C)C2=O` (centres undefined) showed an MIC (Staphylococcus aureus [1]) of 4 µg/mL (≈ 9.08 µM) and an MIC (Staphylococcus aureus [2]) of 8 µg/mL (≈ 18.2 µM).

`CC(C)CC(=O)c1c(O)cc(O)c2c1OC1=C(C(=O)C(C)(C)C(=O)C1(C)C)C2CC(C)C` (centres undefined) gave an MIC (Salmonella typhi) greater than 32 µg/mL, an MIC (Staphylococcus aureus [1]) of 0.5 to 1 µg/mL (≈ 1.13 to 2.26 µM) and an MIC (Staphylococcus aureus [3]) of 1 µg/mL (≈ 2.26 µM). It also gave an MIC (Enterococcus faecalis) of 1 µg/mL (≈ 2.26 µM), an MIC (Staphylococcus aureus [4]) of 0.5 µg/mL (≈ 1.13 µM) and an MIC (Staphylococcus aureus [5]) of 0.5 µg/mL (≈ 1.13 µM). For the same compound, the MIC (Staphylococcus aureus [6]) was 0.5 µg/mL (≈ 1.13 µM), the MIC (Staphylococcus aureus [7]) was 0.5 µg/mL (≈ 1.13 µM) and the MIC (Bacillus cereus) was 0.5 µg/mL (≈ 1.13 µM). For the same compound, the MIC (Staphylococcus aureus [8]) was 0.5 µg/mL (≈ 1.13 µM), the MIC [9] was 1 µg/mL (≈ 2.26 µM) and the MIC (Paenibacillus polymyxa [10]) was greater than 32 µg/mL. It also gave an MIC (Staphylococcus aureus [11]) of 1 µg/mL (≈ 2.26 µM), an MIC (Paenibacillus polymyxa [12]) greater than 32 µg/mL and an MIC (Staphylococcus aureus [13]) of 1 µg/mL (≈ 2.26 µM). The MIC (Enterococcus faecium) was 2 µg/mL (≈ 4.52 µM), the MIC (Staphylococcus aureus [2]) was 1 µg/mL (≈ 2.26 µM) and the MIC (Shigella dysenteriae) was greater than 32 µg/mL. For the same compound, the MIC (Escherichia coli) was greater than 32 µg/mL, the MIC (Cutibacterium acnes) was 0.5 µg/mL (≈ 1.13 µM) and the MIC (Candida albicans) was greater than 32 µg/mL. It also gave an MIC (Staphylococcus aureus [14]) of 1 µg/mL (≈ 2.26 µM).

`CC1COc2c(N3CCN(C)CC3)c(F)cc3c(=O)c(C(=O)O)cn1c23` (centres undefined) [OFLOXACIN] was tested, and the Ratio (Staphylococcus aureus [15]) was 16 and the Activity (Staphylococcus aureus [16]) was “inactive”.

Compound `CCCCC(=O)c1c(O)cc(O)c2c1OC1=C(C(=O)C(C)(C)C(=O)C1(C)C)C2CC(C)C` (centres undefined) has an MIC (Staphylococcus aureus [1]) of 0.5 µg/mL (≈ 1.13 µM) and an MIC (Staphylococcus aureus [2]) of 1 µg/mL (≈ 2.26 µM).

Work on `CCCCCCC(=O)c1c(O)cc(O)c2c1OC1=C(C(=O)C(C)(C)C(=O)C1(C)C)C2CC(C)C` (centres undefined) yielded an MIC (Staphylococcus aureus [1]) of 0.25 µg/mL (≈ 0.531 µM) and an MIC (Staphylococcus aureus [2]) of 0.5 µg/mL (≈ 1.06 µM).

`CC(C)CC1C2=C(Oc3cc(O)cc(O)c31)C(C)(C)C(=O)C(C)(C)C2=O` (centres undefined) gave an MIC (Staphylococcus aureus [1]) greater than 256 µg/mL and an MIC (Staphylococcus aureus [2]) of 256 µg/mL (≈ 714 µM).
